CFTR F508del cor: F508del CFTR correction, initial screen, CFBE line, single point. CFBE cells, YFP halide quenching; stimulated with forskolin plus potentiator P3; % fluorescence drop versus neutral controls. activity (quench increase), % at 7.58 µM. 350,000 tested, 0.36% active;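 active means mean added fluorescence quench of at least 8% versus neutral control, with both replicates also reaching 8%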;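 further: cells transiently co-express mutant CFTR-F508del with the halide-sensitive YFP; corrector assay measuring rescue of mutant channel to the surface after 24 h compound exposure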
GSIS activator: GLuc luminescence reporter in INS-1E cells, primary screen for activators of glucose-dependent secretion of insulin; INS-1E GLuc reporter insulin secretion, 2-3 h; activation, % at 16.6 µM; 370,000 tested, 0.61% active; AID 743287, 2014;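 active means lowest replicate activation of at least 40%, so every replicate reaches that level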;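 further: 0% = median of neutral control wells and 100% = median of IBMX positive control wells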
Ecoli rRNA inh: reduced GFP signal of wild-type E. coli, primary screen, bacterial rRNA inhibitor project, GFP/RFP fluorescence, OD600, single point. GFP signal change (wild-type ribosome), % (test concentration not listed). 350,000 tested, 1.6% active. E. coli WT GFP vs humanized-ribosome RFP mutants, 24 h; stronger effect = lower value; DMSO median 0, no signal -100;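 active means significant combined selectivity score with lowered wild-type GFP, culture density cut under 30%, mutant RFP and density less affected; inactive means any of these conditions unmet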
miR122 inh: miR-122 Renilla sensor signal increase in Huh7, primary screen, miR-122 inhibitor project, cell-based, single point, plate reader; Huh7 miR-122 Renilla luciferase sensor, 48 h; neutral wells = 0, positive control = 100; activation (reporter increase), % at 12.5 µM; 340,000 tested, 0.3% active; AID 602342, 2012;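 active means mean replicate activation score at least 90 and every replicate individually at or above 90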;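 further: higher luciferase means less miR-122 activity so hits act as miR-122 inhibitors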
Cneo AK release: Cryptococcus neoformans cell lysis inducers, primary screen, AK release luminescence, single concentration; C. neoformans lysis, adenylate kinase release luminescence, 4 h; normalised: neutral wells 0, clomiphene wells 100; lysis activity, % at 15 µM; 360,000 tested, 0.2% active; AID 651654, 2012;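 active means mean lysis activity across replicates of at least 80%, whatever share of replicates individually reach that level; inactive means mean lysis activity below 80%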
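Assay system: C. neoformans cells. Amount: yeast cell density of 5 × 10^6 cells/mL. Technique: AK luminescence. Buffer or medium: YPD. Times: static 4 h at 37 °C with compound, 1 h detection. Dosing: single-point compound dose. Read-out: lysis from increased AK signal.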
HIV Env fusion: inhibitors of HIV-1 Env-driven cell-cell fusion, primary screen, HeLa-JRFL effector, CEM21 target cells, luciferase; inhibition, % at 12.3 µM; AID 651610, 2012; 360,000 tested, 1.1% active;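 active means mean replicate inhibition score of at least 50 and every replicate individually at or above 50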;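 further: 0% = plate neutral controls and 100% = maraviroc near 300 nM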
An asterisk follows results filed as active; x = no result shown; [ ] = another dose, or the depositor's remark. An excerpt weighted towards active compounds, which were near 3.1% of everything screened.

SMILES	CFTR F508del cor	GSIS activator	Ecoli rRNA inh	miR122 inh	Cneo AK release	HIV Env fusion
O=C([C@@H]1[C@@H](CO)[C@@H]2Cn3c(ccc(-c4ccccc4F)c3=O)[C@H]1N2C(=O)C1CC1)N1CCOCC1	-1	5	3	1[16.7 µM]	1	x
COc1cc(OC)c(OC)cc1/C=N/Nc1nc2ccccc2[nH]1	3	-46	-39*	x	x	-6
O=C(NNC(=O)c1ccc(-c2ccccc2)cc1)c1ccccc1	-1	0	7	x	2	-35
COC(=O)C[C@H]1CC[C@H]2[C@H](COc3ccc(NC(=O)Nc4cc(C)cc(C)c4)cc3C(=O)N2C)O1	x	-5	-3	x	1	5[16.7 µM]
C[C@@H]1CN([C@H](C)CO)S(=O)(=O)c2ccc(-c3ccc(F)cc3)cc2O[C@H]1CN(C)C(=O)C1CCC1	0	-24	-16	11[16.7 µM]	x	16[16.7 µM]
COc1ccc(S(=O)(=O)NC(N)=NCCc2ccc(OC)c(OC)c2)cc1C	-2	10	x	x	x	-50
CC(C)Nc1ncnc2ccc(Br)cc12	x	-27	3	x	x	55*
Cc1ccccc1S(=O)(=O)NC(=O)C1(C)CCN1C(=O)CCc1ccc(Cl)cc1Cl (stereo not given)	4	30	-14	-3	-2	71*
C[C@@H]1CCCCO[C@H](CN(C)C(=O)Nc2cccc3ccccc23)[C@H](C)CN([C@H](C)CO)C(=O)c2cc(NS(=O)(=O)c3ccccc3)ccc2O1	0	-11	0	16[16.7 µM]	73	62*[16.7 µM]
CN1c2ccc(-c3cccc(F)c3)cc2[C@@H]2[C@@H](CCN2C(=O)C2CC2)[C@H]1CO	-1	4	-24	6[16.7 µM]	-1	x
COc1ccc(Cn2c(-c3ccc(C)cc3)c[n+]3ccccc23)cc1	0	-31	-34*	4	18	28
O=C(c1ccc(F)cc1F)N1CCCC(c2nc(-c3ccc(F)cc3)no2)C1 (stereo not given)	1	-9	-21*	-1	1	29
CCCC(=O)NC(NC(=S)Nc1ccc(N=Nc2ccccc2)cc1)C(Cl)(Cl)Cl (stereo not given)	8.6*	x	-18	x	-1	x
C[C@@H]1CN([C@H](C)CO)C(=O)c2cccc(NC(=O)c3nc4ccccc4s3)c2O[C@H]1CN(C)C(=O)Nc1cccc2ccccc12	x	-6	1	x	x	x
O=[N+]([O-])c1cnn2cc(Br)cnc12	0	45*	5	x	-2	7
CC(=O)c1ccc(NS(=O)(=O)c2cc3c(cc2C)N(C)CCO3)cc1	-1	-13	2	71	7	-1
Fc1ccc(CSc2nnc(-c3ccncc3)o2)cc1	0	17	5	-3	4	37
O=C(NC(=S)Nc1ccc(N2CCCCC2)c(Cl)c1)c1ccc2c(c1)OCCO2	x	-32	x	3	-2	70*
Cc1ccc(-c2nc(Cl)nc3ccccc23)cc1	-2	27	-10	x	x	14
COc1cc(C(N)=O)cc(Br)c1OCc1ccccc1	-1	-1	-28*	x	x	-27
Cc1ccc(OCC(=O)NNC(=O)CCC(=O)Nc2ccc(C)cc2C)cc1	x	57*	x	1	-4	-89
COc1ccc(C2=Nc3ccccc3NC(=O)C2N(C(=O)c2ccnc3ccccc23)c2ccccc2)cc1 (stereo not given)	-8	-9	-21*	-13	1	-172
CC(=O)NS(=O)(=O)c1ccc(NC(=O)/C=C/c2cn(-c3ccccc3)nc2-c2ccccc2)cc1	x	-11	-7	-2	-6	-1
CCCN1C[C@H](C)[C@@H](OC)CN(C)C(=O)c2cc(NC(=O)NC3CCCCC3)ccc2OC[C@@H]1C	-3	-12	-3	4[16.7 µM]	-4	x
C/C(O)=c1/c(=O)nc2cccc3c2=c1c1ccccc1c3=O	3	24	5	x	0	67*
SMILES	CFTR F508del cor	GSIS activator	Ecoli rRNA inh	miR122 inh	Cneo AK release	HIV Env fusion
C[C@@H]1CN([C@H](C)CO)S(=O)(=O)c2ccc(C3=CCCC3)cc2O[C@@H]1CN(C)S(C)(=O)=O	-3	8	-1	35[16.7 µM]	x	9[16.7 µM]
CN(C)CCCN=Cc1c(O)n(Cc2ccccc2)c(=O)c2ccccc12	x	10	x	5	5	x
O=S(=O)(Cc1ccccc1Cl)N1CCN(Cc2ccc3c(c2)OCO3)CC1	x	x	x	-1	-1	x
CC(=NNc1ccc2ccccc2n1)c1ccccn1	4	7	x	x	x	110*
Cc1c(CCC(=O)NCC(=O)O)c(=O)oc2cc3occ(-c4ccccc4)c3cc12	4	16	-20*	-4	1	10
O=C(C[C@H]1CC[C@H](NC(=O)Nc2cc(F)ccc2F)[C@H](CO)O1)Nc1ccccc1	1	13	1	x	-1	7[16.7 µM]
COc1ccc(OC)c(C(=O)c2ccc([N+](=O)[O-])cc2)c1	-4	58*	-2	x	2	17
CC(=O)N1[C@@H]2CN(S(=O)(=O)c3ccccc3F)c3ccccc3[C@@H]2[C@@H]1CO	-1	4	0	33[16.7 µM]	92*	x
O=C(Cc1cccc2ccccc12)Nc1ccccc1	0	-5	4	x	x	7
C[C@@H]1CCCCO[C@@H](CN(C)C(=O)Nc2cccc3ccccc23)[C@@H](C)CN([C@H](C)CO)C(=O)c2cc(NC(=O)c3ccncc3)ccc2O1	-1	6	5	10[16.7 µM]	0	10[16.7 µM]
CN[C@H]1CCc2cc(OC)c(OC)c(OC)c2-c2ccc(N(C)CC(OC)OC)c(=O)cc21	11*	-4	13	130*	1	-118
CCCN(C)C[C@H]1OCCCC[C@@H](C)Oc2ccc(NS(=O)(=O)c3cccs3)cc2C(=O)N([C@@H](C)CO)C[C@@H]1C	1	-19	-1	13[16.7 µM]	5	-1[16.7 µM]
CO[C@@H]1CN(C)C(=O)c2cc(NC(=O)c3cccc(F)c3)ccc2OC[C@H](C)NC[C@@H]1C	3	7	7	-4[16.7 µM]	-4	x
Cc1ccc(C(O)P(=O)(OC2CCCCC2)OC2CCCCC2)cc1 (stereo not given)	x	x	x	49	0	-60
Cc1sc2ncnc(Sc3ccccc3C(=O)Nc3ccc(C#N)cc3)c2c1C	x	x	-23*	x	x	-23
COc1ccc(Cn2cccc(NC(=O)Nc3ccc(F)cc3)c2=O)cc1	-1	-20	-18	x	x	-5
CN(CCCC(=O)Nc1ccc(Br)cc1F)S(=O)(=O)c1ccccc1	1	-20	-22*	5	2	5
O=C(Cn1ccccc1=S)c1ccc(Cl)c(Cl)c1	-1	36	-34*	6	-1	8
COc1ccc(/C=C/C(=O)NCCc2nc3ccccc3[nH]2)cc1	-3	-11	-26*	-3	2	-18
